Screening results deposited in PubChem by Sanford-Burnham Center for Chemical Genomics.
STEP inh – blocks human striatal-enriched tyrosine phosphatase. recombinant STEP, OMFP fluorogenic substrate, fluorescence. inhibition, % at 20 µM. hit rate 0.25% among 360,000;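 active means inhibition at 20 µM, scaled per plate between control wells, above about 37%, limit read from the data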;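 further: 0% = DMSO with enzyme and substrate and 100% = substrate only without enzyme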
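medium = Bis-Tris buffer pH 6.0, 2.5 mM DTT, 0.005% Tween 20 | test system = STEP (striatal-enriched tyrosine phosphatase) enzyme, cell-free | measure = normalized % inhibition | compound dosing = 20 µM, 1% DMSO | also added = 25 µM OMFP | schedule = reaction 20 min, ambient temperature | measured by = fluorescence read at 480 nm ex / 540 nm em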
Scp-1 inhibitor – Scp-1 (human) phosphatase inhibition; AID 493091; Q9GZU7; Recombinant Scp1, phosphopeptide, malachite green phosphate absorbance; hit rate 0.88% among 340,000; inhibition, % at 20 µM;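 active means inhibition above about 50% at 20 µM, limit read from the data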;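 further: plate controls were DMSO wells with enzyme for no effect and wells lacking enzyme for full effect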
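System: SCP-1 catalytic domain; Reagent: Phospho 17-mer peptide substrate; Doses: one concentration, 20 µM, with 1.0% DMSO; Incubation: 45 min room-temperature reaction, 5 min colour, 30 min stabiliser; Signal: Phosphate-binding colour reagent, absorbance read at 630 nm.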
LMPTP inh – LMPTP (human) inhibition | P24666 | recombinant LMPTP-A, OMFP fluorogenic substrate, fluorescence intensity | inhibition, % at 20 µM | hit rate 0.22% among 360,000 | AID 651560;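 active means compounds that cut the enzyme signal by at least half of the control window in the single-dose screen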;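 further: plate controls were DMSO wells with enzyme plus substrate for no effect and substrate without enzyme for full effect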
Target sequence (P24666 whole entry, looked up): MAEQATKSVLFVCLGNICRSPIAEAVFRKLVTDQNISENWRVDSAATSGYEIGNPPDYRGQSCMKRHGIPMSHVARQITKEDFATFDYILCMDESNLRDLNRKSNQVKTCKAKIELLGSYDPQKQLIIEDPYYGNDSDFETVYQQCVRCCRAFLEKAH
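Test system – LMPTP-A enzyme · Amount – LMPTP-A at 0.625 nM final in the reaction · Buffer or medium – Bis-Tris pH 6.0, DTT, detergent · Reagent – OMFP 400 µM · Doses – single 20 µM dose · Schedule – reaction 50 min, room temperature, dark · Detection – fluorescence intensity of OMFP turnover product · Evaluation – percent inhibition versus substrate-only and uninhibited controls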
DNMT1 block – blocks human DNA methyltransferase DNMT1; hit rate 0.83% among 360,000; DNMT1 molecular beacon, Hinp1I cleavage, fluorescence; inhibition (reported as % activation of signal), % at 10 µM; P26358; in the data active means inhibition above about 50%
SUMO HTRF inh – inhibitors of human SUMOylation (UBC9) | P63279 | HTRF SUMOylation assay, SAE1/SAE2 + UBC9, in vitro | inhibition, % at 35 µM | hit rate 0.36% among 290,000 | AID 2006; in the data active means inhibition above about 50%, passing the limit was not always enough
Target sequence (P63279 whole entry, looked up): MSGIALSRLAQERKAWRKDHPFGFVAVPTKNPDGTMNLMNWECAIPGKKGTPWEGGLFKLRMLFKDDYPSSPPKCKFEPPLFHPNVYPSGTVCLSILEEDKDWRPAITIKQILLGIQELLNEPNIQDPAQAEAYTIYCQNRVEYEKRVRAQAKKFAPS
SUMO1-SIM PPI – modulators of human SUMO1-mediated protein-protein interactions; P63165; SUMO1 binding to a labelled peptide, TR-FRET, 1 h; inhibition, % at 20 µM; hit rate 0.33% among 360,000; AID 602429; in the data active means inhibition above about 37%
Target sequence (P63165 whole entry, looked up): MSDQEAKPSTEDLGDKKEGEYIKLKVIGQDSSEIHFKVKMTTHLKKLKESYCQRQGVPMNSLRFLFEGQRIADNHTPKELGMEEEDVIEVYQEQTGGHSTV
Scp1 confirm – Scp-1 (human) inhibition, single-dose confirmed | recombinant SCP-1 catalytic domain, phosphate release, malachite green absorbance | inhibition, % at 20 µM | AID 540281 | shares compounds with Scp-1 inhibitor | hit rate 61% among 2,500;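 further: plate controls were DMSO with enzyme for no effect and buffer wells lacking enzyme for full effect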
Scp-1 MG ctr – interferes with malachite green readout, flagging false Scp-1 hits; shares compounds with Scp-1 inhibitor; Colorimetric interference counterscreen, malachite green absorbance 630 nm; apparent inhibition (interference), % at 20 µM; 2,500 tested, under 10 active;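 further: compounds added after enzyme reaction finished so only phosphate colour detection is probed; plate controls were DMSO wells with completed Scp-1 reaction for no effect and substrate wells lacking enzyme for full effect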
Scp1 DSF – Scp-1 (human) binding by thermal shift; shares compounds with Scp-1 inhibitor; Recombinant SCP1, Sypro Orange thermal shift Tm; thermal shift relative to vanadate control, % at 40 µM; hit rate 25% among 1,500;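 active means substances whose mean melting-temperature shift, as a percentage of the reference inhibitor's shift, reaches about 5.3%, limit read from the data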;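 further: 0% = Tm of DMSO wells and 100% = Tm with sodium orthovanadate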
* marks the source's active call; other numbers are inactive results; / = not tested or not shown. Only some compounds are listed: those with a hit (about 1.9% of all), similar ones and a draw of the others.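 How the source made its calls, unless noted: active means inhibition of at least 30% at 20 µM; inactive means the rest.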

SMILES	STEP inh	Scp-1 inhibitor	LMPTP inh	DNMT1 block	SUMO HTRF inh	SUMO1-SIM PPI	Scp1 confirm	Scp-1 MG ctr	others
Cn1c(=O)cc(SCC(=O)NCc2ccc(F)cc2)c2ccccc21	2	-6	-1	2	-14	0	-19	-16
Cc1ccc(S(=O)(=O)C(C#N)c2nc3ccccc3nc2N2CCN(C)CC2)cc1 (stereo not drawn)	-2	-2	-1	-2	38	-1	/	/
C=CCN1C(=O)c2ccc(C(=O)OCC(=O)Nc3ccc(S(N)(=O)=O)cc3)cc2C1=O	-1	-1	0	2	/	-39	/	/
O=C(COC(=O)c1ccccc1NCCO)Nc1cccc(S(=O)(=O)NC2=NCCCCC2)c1	-1	58*	2	5	/	4	48*	-11	Scp1 DSF=-14
O=C(N/N=C/c1ccc(OCCCF)cc1)c1ccc(C(F)(F)F)cc1	25	93*	30	28	4	2	64*	-19	Scp1 DSF=-13
O=C1CCC(C(=O)OCC(=O)Nc2ccccc2Br)=NN1	-5	/	-1	3	/	6	/	/
CCc1cccc(NC(=O)CCCCCC2NC(=O)NC2C)c1 (stereo not drawn)	-2	-7	-2	1	-18	2	-19	-16
COc1ccccc1-c1nnc2sc(-c3cnccn3)nn12	2	70*	3	13	3	-7	56*	-11	Scp1 DSF=5.8*
O=C1NC[C@H](CCCCN2CCN(CCC3CCCCC3)C(=O)C2=O)N(CCC2CCCCC2)C1=O	/	/	-1	/	/	2	/	/
N#CC1=C(c2ccccc2)/C(=C/c2ccccc2)OC1=O	4	-7	0	19	20	6	/	/
O=C(N/N=C\c1cccnc1)c1cc(-c2ccc(Cl)s2)[nH]n1	8	62*	34	9	21	-9	53*	-18	Scp1 DSF=5
Cc1ccc([N+](=O)[O-])cc1N=Nc1c(C)[nH]n(C(N)=S)c1=O	1	-7	0	0	7	-23	/	/
O=[N+]([O-])c1cc2c(c3cccnc13)COCO2	0	62*	13	23	/	-21	52*	-10	Scp1 DSF=-2
CCCCNc1nc2c(S(=O)(=O)c3ccccc3)nnn2c2ccccc12	1	-1	0	15	0	-34	/	/
CCC(Oc1ccccc1)C(=O)Nc1nc2c(s1)C(=O)CC(C)(C)C2 (stereo not drawn)	1	-8	0	1	-9	-5	-9	-10
O=C(COC(=O)c1ccc[n+]([O-])c1)Nc1ccccc1OC(F)F	-2	-5	-1	2	/	-2	/	/
Cc1ccc[n+](CC(=O)Nc2ccc(Cl)c([N+](=O)[O-])c2)c1	-1	84*	-1	3	8	-17	-1	-5
COc1ccc(S(=O)(=O)N(C)C[C@H]2Oc3c(NC(=O)Nc4c(C)noc4C)cccc3C(=O)N([C@@H](C)CO)C[C@H]2C)cc1	0	56*	-2	-3	/	0	1	-16
O=C(c1ncn[nH]1)N1CCN(c2nc(-c3ccccc3)cs2)CC1	0	56*	4	21	-2	15	39*	-1	Scp1 DSF=2
O=C(Cn1ccc(NC(=O)OCc2ccccc2)nc1=O)NCc1ccc2c(c1)OCO2	1	3	-2	10	/	-1	-8	-13
Cc1ccc(OCC(=O)N2N=C(c3ccncc3)CC2(O)C(F)(F)F)cc1C (stereo not drawn)	-1	103*	1	-3	15	0	-1	-8
Cc1ccc2c(c1)C1OCCC1C1N2C(=O)C2C(C(=O)O)C3C=CC21O3 (stereo not drawn)	2	77*	0	20	-1	2	34*	-17	Scp1 DSF=4
Cc1cccnc1NC(=O)CCC(=O)c1cccs1	2	-1	0	-6	/	1	/	/
COc1ccc(NC(=O)CCCN2C(=O)C(c3ccccc3)Oc3cccnc32)c(OC)c1 (stereo not drawn)	0	1	-1	0	17	5	/	/
CC(C)OCCCN(C)C1CCN(S(=O)(=O)c2ccc(-c3ccc(=O)[nH]n3)s2)CC1	-4	51*	2	-1	8	-19	-25	-20
